Data: ChEMBL document CHEMBL4400546, “A Cinchona Alkaloid Antibiotic That Appears To Target ATP Synthase in Streptococcus pneumoniae” (J Med Chem, 2019)
Values after ≈ are worked out from the molar mass of the structure shown. Active and inactive are the calls of the source. No cut-off for these calls is given here.

Columns and labels:
Streptococcus pneumoniae [1] = assay: Bactericidal activity against Streptococcus pneumoniae D39 assessed as fold reduction in CFU at 5 times MIC after 3 hrs by time-kill assay relative to control; format: functional
Procedure, shortened: (§1)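 Time-kill in S. pneumoniae D39 at multiples of MIC. Killing is followed by OD620 up to 18 h, with CFU determined at each time point by plating. Vancomycin is the positive control. Four independent experiments.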

[2] = test system: Streptococcus pneumoniae D39; assay: Inhibition of wild-type Streptococcus pneumoniae D39 ATP synthase atpE G145 mutant assessed as reduction in intracellular pH at >2 ug/ml measured at 5 mins by pH-sensitive GFP-based fluorescence assay; format: cell-based
Procedure, shortened: (§2)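 S. pneumoniae D39 WT and isogenic atpE G142C or G145A mutants carry a plasmid-borne ratiometric pH-sensitive GFP biosensor. Cells are in PBS pH 7.2 with 10 mM glucose and are treated with compound, DMSO (0.5% v/v) or CCCP (10 µM). Intracellular pH is read immediately and at 5-min intervals. Two independent experiments, each in triplicate.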

Streptococcus pneumoniae [3] = assay: Antibacterial activity against amoxicillin/penicillin/erythromycin/ertapenem/moxifloxacin/cefotaxime-resistant Streptococcus pneumoniae TH2889 (6B) after 20 hrs by CLSI-based microdilution method; format: functional
Pseudomonas aeruginosa = assay: Antibacterial activity against Pseudomonas aeruginosa TH4090 after 20 hrs by CLSI-based microdilution method; format: functional; conditions: TH4090, 20 h
Streptococcus pneumoniae [4] = assay: Potentiation of vancomycin-induced antibacterial activity against Streptococcus pneumoniae D39 at 2 times MIC after 20 hrs by checkerboard assay; format: functional
Procedure, shortened: (§3)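 Checkerboard combination assay in S. pneumoniae D39 with the partner antibiotic. Fractional inhibitory concentration indices were calculated, and the minimum FICI was taken per combination. Three to four independent checkerboards were run.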

Streptococcus pneumoniae [5] = assay: Antibacterial activity against optochin-resistant Streptococcus pneumoniae R6 expressing atpE G142C mutant after 20 hrs by CLSI-based microdilution method; format: functional; conditions: R6, 20 h
[6] = test system: Streptococcus pneumoniae D39; assay: Inhibition of wild-type Streptococcus pneumoniae D39 ATP synthase atpE assessed as intracellular pH at 8 ug/ml measured at 5 mins by pH-sensitive GFP-based fluorescence assay (reference value: 7.34 +/- 0.04); format: cell-based; procedure, shortened: as §2
Streptococcus pneumoniae [7] = assay: Potentiation of rifampicin-induced antibacterial activity against Streptococcus pneumoniae D39 at 2 times MIC after 20 hrs by checkerboard assay; format: functional; procedure, shortened: as §3
[8] = Mitochondrial toxicity in human HepG2 cells assessed as reduction in cell viability after 24 hrs in presence of glucose by CellTiter-Glo assay; format: cell-based
Procedure, shortened: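 HepG2 cells grown in DMEM with 10 mM glucose, treated 24 h; viability read by CellTiter-Glo luminescence. Value is the concentration giving 90% loss of viability (CC90) from dose-response curves, top concentration 300 µM.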

Streptococcus pneumoniae [9] = assay: Bactericidal activity against Streptococcus pneumoniae D39 after 24 hrs; format: functional; conditions: D39, 24 h
[10] = test system: Streptococcus pneumoniae D39; assay: Inhibition of wild-type Streptococcus pneumoniae D39 ATP synthase atpE assessed as intracellular pH at 0.25 ug/ml measured at 10 mins by pH-sensitive GFP-based fluorescence assay (reference value: 7.34 +/- 0.04); format: cell-based; procedure, shortened: as §2
[11] = test system: Streptococcus pneumoniae D39; assay: Inhibition of wild-type Streptococcus pneumoniae D39 ATP synthase atpE assessed as intracellular pH at 0.0625 ug/ml measured at 5 mins by pH-sensitive GFP-based fluorescence assay (reference value: 7.34 +/- 0.04); format: cell-based; procedure, shortened: as §2
Streptococcus pneumoniae [12] = assay: Bacteriostatic activity against Streptococcus pneumoniae D39 at 1 to 5 times MIC using 10^7CFU inoculum after 18 hrs by time-kill assay; format: functional, organism-based; procedure, shortened: as §1
[13] = test system: Streptococcus pneumoniae D39; assay: Inhibition of wild-type Streptococcus pneumoniae D39 ATP synthase atpE G142C mutant assessed as reduction in intracellular pH at >0.25 to 8 ug/ml measured at 5 mins by pH-sensitive GFP-based fluorescence assay; format: cell-based; procedure, shortened: as §2
Acinetobacter baumannii = assay: Antibacterial activity against Acinetobacter baumannii TH9781 after 20 hrs by CLSI-based microdilution method; format: functional; conditions: TH9781, 20 h
Klebsiella pneumoniae = assay: Antibacterial activity against Klebsiella pneumoniae ATCC 13883 after 20 hrs by CLSI-based microdilution method; format: functional; conditions: ATCC 13883, 20 h
Streptococcus pneumoniae [14] = assay: Potentiation of levofloxacin-induced antibacterial activity against Streptococcus pneumoniae D39 at 2 times MIC after 20 hrs by checkerboard assay; format: functional; procedure, shortened: as §3
Streptococcus pyogenes = assay: Antibacterial activity against Streptococcus pyogenes ST157 after 20 hrs by CLSI-based microdilution method; format: functional; conditions: ST157, 20 h
Streptococcus mitis = assay: Antibacterial activity against Streptococcus mitis ST138 after 20 hrs by CLSI-based microdilution method; format: functional; conditions: ST138, 20 h
Staphylococcus aureus = assay: Antibacterial activity against Staphylococcus aureus TH4114 after 20 hrs by CLSI-based microdilution method; format: functional; conditions: TH4114, 20 h
Streptococcus pneumoniae [15] = assay: Antibacterial activity against amoxicillin/penicillin/cefotaxime/erythromycin/tetracycline-resistant Streptococcus pneumoniae TH2784 (19F) after 20 hrs by CLSI-based microdilution method; format: functional
Streptococcus pneumoniae [16] = assay: Antibacterial activity against Streptococcus pneumoniae R6 after 20 hrs by CLSI-based microdilution method; format: functional; conditions: R6, 20 h
[17] = Cytotoxicity against human HepG2 cells assessed as reduction in cell viability after 48 hrs by Alamar Blue assay; format: cell-based
Streptococcus pneumoniae [18] = assay: Antibacterial activity against penicillin/erythromycin/meropenem/tetracycline-resistant Streptococcus pneumoniae TH2863 (19F) after 20 hrs by CLSI-based microdilution method; format: functional
Streptococcus pneumoniae [19] = assay: Antibacterial activity against amoxicillin/penicillin/chloramphenicol/erythromycin/meropenem/cefotaxime-resistant Streptococcus pneumoniae TH2582 (19A) after 20 hrs by CLSI-based microdilution method; format: functional
Escherichia coli = assay: Antibacterial activity against Escherichia coli TH4746 after 20 hrs by CLSI-based microdilution method; format: functional; conditions: TH4746, 20 h
Streptococcus pneumoniae [20] = assay: Potentiation of penicillin-induced antibacterial activity against Streptococcus pneumoniae D39 at 2 times MIC after 20 hrs by checkerboard assay; format: functional; procedure, shortened: as §3
[21] = test system: Streptococcus pneumoniae D39; assay: Inhibition of wild-type Streptococcus pneumoniae D39 ATP synthase atpE G142C mutant assessed as change in intracellular pH at 0.25 ug/ml measured at 5 mins by pH-sensitive GFP-based fluorescence assay (reference value: 7.34 +/- 0.04); format: cell-based; procedure, shortened: as §2
Enterococcus faecium = assay: Antibacterial activity against Enterococcus faecium TH6064 after 20 hrs by CLSI-based microdilution method; format: functional; conditions: TH6064, 20 h
[22] = test system: Streptococcus pneumoniae D39; assay: Inhibition of wild-type Streptococcus pneumoniae D39 ATP synthase atpE assessed as intracellular pH at 0.0625 ug/ml measured immediately post treatment by pH-sensitive GFP-based fluorescence assay (reference value: 7.34 +/- 0.04); format: cell-based; procedure, shortened: as §2
[23] = test system: Mycobacterium tuberculosis; assay: Antibacterial activity against Mycobacterium tuberculosis H37Rv after […] by CLSI-based microdilution method; format: functional
[24] = test system: Streptococcus pneumoniae D39; assay: Inhibition of wild-type Streptococcus pneumoniae D39 ATP synthase atpE assessed as intracellular pH at 0.25 ug/ml measured at 5 mins by pH-sensitive GFP-based fluorescence assay (reference value: 7.34 +/- 0.04); format: cell-based; procedure, shortened: as §2
Streptococcus pneumoniae [25] = assay: Antibacterial activity against Streptococcus pneumoniae D39 after 20 hrs by CLSI-based microdilution method; format: functional; conditions: D39, 20 h
Enterobacter cloacae = assay: Antibacterial activity against Enterobacter cloacae TH11715 after 20 hrs by CLSI-based microdilution method; format: functional; conditions: TH11715, 20 h
Streptococcus pneumoniae [26] = assay: Antibacterial activity against optochin-resistant Streptococcus pneumoniae R6 expressing atpE G145A mutant after 20 hrs by CLSI-based microdilution method; format: functional; conditions: R6, 20 h
[27] = Mitochondrial toxicity in human HepG2 cells assessed as reduction in cell viability after 24 hrs in presence of galactose by CellTiter-Glo assay; format: cell-based
Procedure, shortened: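 HepG2 cells are grown in DMEM supplemented with 10 mM galactose or 10 mM glucose and treated for 24 h. Viability is read by CellTiter-Glo luminescence. The CC90 is the concentration inhibiting 90% of cell viability, taken from dose–response curves. Oligomycin and tamoxifen serve as controls.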

[28] = test system: Streptococcus pneumoniae D39; assay: Inhibition of wild-type Streptococcus pneumoniae D39 ATP synthase atpE assessed as intracellular pH at 0.25 ug/ml measured at 15 mins by pH-sensitive GFP-based fluorescence assay (reference value: 7.34 +/- 0.04); format: cell-based; procedure, shortened: as §2
Streptococcus pneumoniae [29] = assay: Bacteriostatic activity against Streptococcus pneumoniae D39 up 100 times MIC after 18 hrs by time-kill assay; format: functional, organism-based; procedure, shortened: as §1
Streptococcus pneumoniae [30] = assay: Bacteriostatic activity against Streptococcus pneumoniae D39 at 1 to 5 times MIC after 18 hrs by time-kill assay; format: functional, organism-based; procedure, shortened: as §1
Streptococcus pneumoniae [31] = assay: Bacteriostatic activity against Streptococcus pneumoniae D39 assessed as resistant frequency at 4 to 16 times MIC after 24 hrs by time-kill assay; format: functional, organism-based

**Q.** For CN[C@H](CC(C)C)C(=O)N[C@H]1C(=O)N[C@@H](CC(N)=O)C(=O)N[C@H]2C(=O)N[C@H]3C(=O)N[C@H](C(=O)N[C@H](C(=O)O)c4cc(O)cc(O)c4-c4cc3ccc4O)[C@H](O)c3ccc(c(Cl)c3)Oc3cc2cc(c3O[C@@H]2O[C@H](CO)[C@@H](O)[C@H](O)[C@H]2O[C@H]2C[C@](C)(N)[C@H](O)[C@H](C)O2)Oc2ccc(cc2Cl)[C@H]1O [VANCOMYCIN], which “fold change (FC)” value (Streptococcus pneumoniae [1]) is on record?
**A.** 1000

**Q.** Which results are given for CC=C1C[N@]2CC[C@H]1C[C@H]2[C@H](O)c1ccnc2ccc(OC3CCC3)cc12?
**A.** inhibition [2]: Active; MIC (Streptococcus pneumoniae [3]): 0.5 µg/mL (≈ 1.37 µM); MIC (Pseudomonas aeruginosa): > 128 µg/mL; FIC (Streptococcus pneumoniae [4]): 0.63 - 1; MIC (Streptococcus pneumoniae [5]): 8 to 16 µg/mL (≈ 21.9 to 43.9 µM); pH [6]: 6.66; FIC (Streptococcus pneumoniae [7]): 0.63 - 1; CC90 at 24 h [8]: 150 µM; MBC (Streptococcus pneumoniae [9]): 1 to 2 µg/mL (≈ 2.74 to 5.49 µM); pH [10]: 6.68; pH [11]: 7.02; Activity (Streptococcus pneumoniae [12]): Active; inhibition [13]: Active; MIC (Acinetobacter baumannii): 128 µg/mL (≈ 351 µM); MIC (Klebsiella pneumoniae): 128 µg/mL (≈ 351 µM); FIC (Streptococcus pneumoniae [14]): 0.63 - 1; MIC (Streptococcus pyogenes): 32 µg/mL (≈ 87.8 µM); MIC (Streptococcus mitis): 16 µg/mL (≈ 43.9 µM); MIC (Staphylococcus aureus): 128 µg/mL (≈ 351 µM); MIC (Streptococcus pneumoniae [15]): 0.5 µg/mL (≈ 1.37 µM); MIC (Streptococcus pneumoniae [16]): 0.5 µg/mL (≈ 1.37 µM); CC50 at 48 h [17]: 56 µM; MIC (Streptococcus pneumoniae [18]): 0.5 to 1 µg/mL (≈ 1.37 to 2.74 µM); MIC (Streptococcus pneumoniae [19]): 0.25 to 0.5 µg/mL (≈ 0.686 to 1.37 µM); MIC (Escherichia coli): > 128 µg/mL; FIC (Streptococcus pneumoniae [20]): 0.63 - 1; deltapH [21]: < 0.03; MIC (Enterococcus faecium): 64 to 128 µg/mL (≈ 176 to 351 µM); pH [22]: 7.11; MIC [23]: > 256 µg/mL; pH [24]: 6.82; MIC (Streptococcus pneumoniae [25]): 0.7 µM (≈ 0.255 µg/mL); MIC (Enterobacter cloacae): > 128 µg/mL; MIC (Streptococcus pneumoniae [26]): 4 µg/mL (≈ 11 µM); CC90 at 24 h [27]: 150 µM; deltapH [28]: -0.52; Activity (Streptococcus pneumoniae [29]): Active; Activity (Streptococcus pneumoniae [30]): Active; Activity (Streptococcus pneumoniae [31]): Active
